Only some compounds are listed: those with a hit (about 3.8% of all), similar ones and a draw of the others.
Kir21 inh: blocks the mouse Kir2.1 inward-rectifier potassium channel. hit rate 0.85% among 310,000. B-score at 10 µM. AID 1672. P35561. HEK293-Kir2.1, FluxOR thallium flux fluorescence; active compounds read low;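 active means fluorescence ratio B-score at or below minus 3 SD of library scores, with starting-brightness B-score within 2 SD, cut at about -4.2 in these data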;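 further: channel flux triggered by added potassium and thallium sulfate stimulus; B-score of peak minus minimum fluorescence over baseline after thallium stimulus; more negative B-score means stronger Kir2.1 block with less thallium influx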
hERG protect: compounds protecting human hERG from proarrhythmic drug block. Q12809. CHO-hERG, FluxOR thallium flux, dofetilide IC70 present. activation (rescue from dofetilide block), less the hit threshold, % at 10 µM. hit rate 0.51% among 310,000. AID 1511;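 active means activation above the mean of controls blocked by dofetilide plus 5 SD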;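 further: thallium influx through hERG after potassium depolarization seen as dye fluorescence rise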
Target sequence (Q12809 whole entry, looked up): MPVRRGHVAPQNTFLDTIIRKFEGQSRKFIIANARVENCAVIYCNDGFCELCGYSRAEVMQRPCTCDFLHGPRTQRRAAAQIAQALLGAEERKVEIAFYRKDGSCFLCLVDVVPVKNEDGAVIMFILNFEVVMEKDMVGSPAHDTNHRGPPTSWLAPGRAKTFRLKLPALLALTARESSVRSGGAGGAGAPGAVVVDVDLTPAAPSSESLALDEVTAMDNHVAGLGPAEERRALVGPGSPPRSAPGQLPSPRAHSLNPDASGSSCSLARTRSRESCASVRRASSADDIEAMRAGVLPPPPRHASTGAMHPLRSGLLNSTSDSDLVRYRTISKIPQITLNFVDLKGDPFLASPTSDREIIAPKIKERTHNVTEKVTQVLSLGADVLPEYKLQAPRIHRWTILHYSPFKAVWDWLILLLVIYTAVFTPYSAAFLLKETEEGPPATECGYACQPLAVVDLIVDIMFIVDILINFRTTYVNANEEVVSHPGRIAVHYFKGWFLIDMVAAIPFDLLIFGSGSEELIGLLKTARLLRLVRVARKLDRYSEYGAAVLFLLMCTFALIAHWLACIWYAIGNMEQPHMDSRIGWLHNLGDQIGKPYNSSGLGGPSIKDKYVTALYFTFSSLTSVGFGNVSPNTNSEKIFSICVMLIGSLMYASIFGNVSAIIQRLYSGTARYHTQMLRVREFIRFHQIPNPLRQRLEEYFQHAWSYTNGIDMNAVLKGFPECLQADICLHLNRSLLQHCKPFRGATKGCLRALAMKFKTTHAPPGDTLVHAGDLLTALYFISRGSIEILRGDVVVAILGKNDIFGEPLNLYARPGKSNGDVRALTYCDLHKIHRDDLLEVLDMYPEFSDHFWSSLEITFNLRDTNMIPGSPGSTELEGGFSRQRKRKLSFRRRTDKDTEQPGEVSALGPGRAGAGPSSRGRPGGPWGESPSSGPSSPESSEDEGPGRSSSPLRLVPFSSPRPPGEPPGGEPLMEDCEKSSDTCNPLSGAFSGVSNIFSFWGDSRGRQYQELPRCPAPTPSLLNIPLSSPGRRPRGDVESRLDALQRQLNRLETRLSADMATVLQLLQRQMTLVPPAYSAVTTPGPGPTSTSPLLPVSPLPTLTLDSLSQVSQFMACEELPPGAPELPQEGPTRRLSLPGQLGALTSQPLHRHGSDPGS
KCNQ1 act: potentiators or activators of human KCNQ1 potassium channel; hit rate 0.35% among 310,000; AID 2648; CHO-K1 KCNQ1, thallium flux FluxOR fluorescence; active compounds read high; B-score at 10 µM;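 active means fluorescence ratio B-score, a plate-corrected score, at least three library SD, with initial intensity B-score within 5 SD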
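Medium – assay buffer, equal DMSO in all wells · Material – CHO-K1 cell line with stable KCNQ1 potassium channel expression · Signal – kinetic FluxOR thallium fluorescence, 10-s 1-Hz baseline, 110-s post-stimulus read · Compound – single concentration per compound, DMSO matched to controls · Schedule – 37 °C overnight plating, 90-min dark dye load, 20-min compound pretreatment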
KCNK3 inh: human KCNK3 channel inhibition, primary screen. CHO-KCNK3 thallium flux, FluxOR fluorescence; active compounds read low. B-score at 10 µM. hit rate 0.84% among 340,000;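 active means B-score under library mean minus 4 SD, starting fluorescence ratio at most library mean plus 5 SD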;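 further: more negative B-score means stronger inhibition of thallium flux through KCNK3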
KCNK9 inh: blocks the human KCNK9 two-pore domain potassium channel; Q9NPC2; HEK293 KCNK9, FluxOR thallium flux fluorescence; active compounds read low; B-score at 10 µM; hit rate 1.2% among 310,000; AID 488922;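 active means ratio B-score over 3 SD below the library mean, with starting fluorescence within 5 SD of its mean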;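 further: negative B-score means less thallium flux so channel inhibition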
KCNQ1 inh: human KCNQ1 channel inhibition | P51787 | CHO-K1 KCNQ1, FluxOR thallium flux fluorescence; active compounds read high | B-score at 10 µM | hit rate 1.3% among 310,000 | AID 2642;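 active means compounds whose thallium flux B-score, printed positive for inhibition, exceeds three library SD while starting fluorescence stays within three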;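 further: channel opened by potassium depolarization with thallium stimulus after 20 min compound exposure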
Numbers without * were called inactive; i = inactive; nt = not tested or not shown.

SMILES	Kir21 inh	hERG protect	KCNQ1 act	KCNK3 inh	KCNK9 inh	KCNQ1 inh
COC(=O)c1ccc(OC(=O)C2CSC3(C)CCC(=O)N23)cc1 (configuration not stated)	-1.3	-7	i	i	i	i
Cc1c(Cc2ccccc2)sc(/N=C/c2c(O)ccc3ccccc23)c1C(N)=O	-1.4	-9	i	i	i	7*
Cc1cccc(OCCNC(=O)c2ccc(Oc3ccc(C(F)(F)F)cc3[N+](=O)[O-])cc2)c1	-0.06	-16	i	-9.5*	i	6*
CCC(=O)Nc1c(C#N)c2nc3ccccc3nc2n1-c1ccc(C)cc1	nt	nt	nt	i	nt	nt
O=C1CC(C(=O)Nc2ccccc2)S/C(=N\NC(=O)c2ccccc2Cl)N1 (configuration not stated)	0.6	-4	i	i	i	i
COc1ccc(/C=C2/C(=O)ON=C2C)cc1Cl	0.34	-1	i	i	i	i
CCOc1ccc(CN(C(=O)c2oc3cc(C)ccc3c2C)C2CCS(=O)(=O)C2)cc1 (configuration not stated)	-2.3	-16	i	i	-6.7*	i
O=C(Nc1ccccc1N1CCOCC1)c1ccccc1NS(=O)(=O)c1ccc(F)cc1	0.05	-15	i	i	i	i
Cc1cc(C)c(OCC(=O)Nc2cccc(NC(=O)c3ccco3)c2)c(Br)c1	-0.15	-10	i	i	-7.9*	i
O=C(Nc1ccccn1)c1ccc(Cl)c(S(=O)(=O)N2CCOCC2)c1	0.23	4	i	i	i	i
CCCN1CCN(CC(=O)Nc2nnc(CC)s2)CC1	1.2	-8	i	i	i	i
O=C1CCSc2ccc(Cl)cc2N1Cc1ccccc1	-1.5	-5	i	i	i	i
CC1(c2ccc(OC(F)F)cc2)NC(=O)N(CC(=O)Nc2cccnc2Cl)C1=O (configuration not stated)	-1	-9	i	i	i	i
Cc1ccc(N(Cc2ccco2)C(=O)c2ccc(N3CCCCC3)c([N+](=O)[O-])c2)cc1	0.87	-7	i	i	i	8*
O=C(COC(=O)C1CCN(S(=O)(=O)c2cccs2)CC1)c1cc2ccccc2o1	-0.58	-9	i	i	-7.8*	i
Cc1ccc(-c2cc(C(=O)N/N=C/C(Br)=C/c3ccccc3)n[nH]2)o1	-2.5	-12	i	i	-7*	i
NC(N)=N/N=C/c1ccc(Cl)c(Cl)c1	-5*	-4	i	i	i	i
CC1=CC[C@@]23CCCN2C(=O)CCC[C@H]3C1	nt	nt	nt	i	nt	nt
CN(C)c1ccc(C=c2c3ccccc3n3c2cc(-c2ccccc2)[n+]3C)cc1	nt	nt	nt	-15*	nt	nt
Cc1ccc(C(=O)OCC(=O)Nc2sc3c(c2C#N)CCCC3)cc1NC(=O)c1ccco1	0	-4	19*	i	i	i
O=C(Cc1ccc(Cl)cc1)Nc1ccc(CN2CCCCC2)cc1	0.01	-2	i	i	i	i
CCCCCCc1cc2cc(S(=O)(=O)c3ccc(Cl)cc3)c(=O)oc2cc1O	1.6	-1	i	i	i	11*
COc1cc(Cl)c(C)cc1NC(=O)CNC(C)c1ccccc1OC (configuration not stated)	-4.2*	-23	i	i	i	i
Cc1ccccc1C(=O)Oc1ccc2ccc(O)cc2c1	0.38	-7	i	i	i	i
Cc1ccccc1C1C(C#N)=C2N=C(N)c3c(sc4c3CCCCC4)N2C2=C1C(=O)CCC2 (configuration not stated)	-0.75	-16	i	i	-6.8*	i
SMILES	Kir21 inh	hERG protect	KCNQ1 act	KCNK3 inh	KCNK9 inh	KCNQ1 inh
Cc1ccc(C(=O)NCCc2c[nH]c3ccccc23)s1	-1.7	-5	i	i	i	i
CN(C)c1cc[n+](CC(=O)Nc2cc(C(F)(F)F)ccc2Cl)cc1	-0.31	3	i	i	i	i
C=CCSC1=N/C(=C\c2cc(OCC)c(OC(C)=O)c([N+](=O)[O-])c2)C(=O)S1	0.02	-17	i	i	i	9*
CCn1c(CSc2nc3ccccc3s2)nnc1SCC(N)=O	0.61	-9	i	i	i	i
CCOC(=O)c1c(NC(=O)C(NCCN(C)C)c2ccccc2)sc2c1CCCC2 (configuration not stated)	-6.2*	-24	i	i	i	i
CC(OC(=O)/C=C/c1ccc2ccccc2n1)C(=O)N(C)c1ccccc1 (configuration not stated)	nt	nt	nt	i	nt	nt
COc1ccc(/C=N/Nc2nc(Nc3ccccc3)nc(N3CCCCC3)n2)cc1OC	0.62	-13	i	i	i	7*
CC(C)(C)C1CCC(=NNC(=O)C2COc3ccccc3O2)CC1 (configuration not stated)	nt	nt	nt	i	nt	nt
COc1ccc(C(=O)CC(=O)C(=O)Nc2ccc(C)c(Cl)c2)cc1	-0.2	17*	9*	i	i	i
CCOC(=O)c1cc(C)sc1NC(=O)CSc1nnnn1C	1.7	-6	i	i	i	i
COC(=O)[C@@H](NCc1ccc(B(O)O)cc1)C(C)C	nt	nt	nt	i	nt	nt
CS(=O)(=O)c1ccc2nc(NC(=O)c3ccccc3Br)sc2c1	1.3	-1	i	i	i	i
CC[C@@H](C)[C@H](CN[C@H](CNC)C(C)C)NC[C@@H](C)c1ccc(CC(C)C)cc1	-8.8*	-29	i	i	i	8*
Cc1ccc(CSc2nnc(-c3ccc4c(c3)OCO4)o2)cc1	-1.4	-9	i	i	i	i
CN(C(=O)c1cccc(COc2ccc(Cl)cc2Cl)c1)c1ccccc1	-6*	-12	i	i	i	i
COc1ccc(CN2CCCC(C(=O)c3cccc(C(F)(F)F)c3)C2)cc1O (configuration not stated)	-12*	-23	i	i	i	i
CCOP(=O)(OCC)C1NC(=O)N(c2ccccc2)C1=O (configuration not stated)	-0.57	-1	i	i	i	i
CCOC(=O)C1=C(c2ccccc2)NC(=O)N(C(C)=O)C1c1cccc([N+](=O)[O-])c1 (configuration not stated)	1	-1	i	i	i	i
O=C(N/N=C/C(Cl)=C/c1ccccc1)c1ccccc1F	-3.3	-6	i	i	i	i
COc1cc(OC)c(N(C)C(=O)c2cc3c(s2)-c2ccccc2S(=O)(=O)C3)cc1Cl	-0.7	-9	i	i	i	i
S=C1NC2=C(CCC/C2=C\c2ccccc2)C(c2ccccc2)N1 (configuration not stated)	-0.23	-3	i	i	i	i

Compound activity (PubChem)
